Test results from ChEMBL document CHEMBL1130092, “Discovery of potent nonpeptide vitronectin receptor (alpha v beta 3) antagonists” (J Med Chem, 1997).
Bridge positions count the residues as written; N and C are the ends. Peptide text beside a SMILES is read from it.

Columns and labels:
Integrin alpha-V/beta-3 = Integrin alpha-V/beta-3 (Homo sapiens, UniProt P05106+P06756); test: Affinity for vitronectin receptor, integrin alphaV-beta3; format: protein-complex assay
In short: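 Competitive radioligand binding to human αVβ3, displacing [3H]SK&F 107260; Ki values are means of two to three separate experiments.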

[1] = target: Integrin alpha-IIb/beta-3 (Homo sapiens, UniProt P05106+P08514); test: Affinity for platelet fibrinogen receptor, integrin alpha IIb/beta3
Integrin alpha-IIb/beta-3, sequence (P05106 27-788 limits assumed): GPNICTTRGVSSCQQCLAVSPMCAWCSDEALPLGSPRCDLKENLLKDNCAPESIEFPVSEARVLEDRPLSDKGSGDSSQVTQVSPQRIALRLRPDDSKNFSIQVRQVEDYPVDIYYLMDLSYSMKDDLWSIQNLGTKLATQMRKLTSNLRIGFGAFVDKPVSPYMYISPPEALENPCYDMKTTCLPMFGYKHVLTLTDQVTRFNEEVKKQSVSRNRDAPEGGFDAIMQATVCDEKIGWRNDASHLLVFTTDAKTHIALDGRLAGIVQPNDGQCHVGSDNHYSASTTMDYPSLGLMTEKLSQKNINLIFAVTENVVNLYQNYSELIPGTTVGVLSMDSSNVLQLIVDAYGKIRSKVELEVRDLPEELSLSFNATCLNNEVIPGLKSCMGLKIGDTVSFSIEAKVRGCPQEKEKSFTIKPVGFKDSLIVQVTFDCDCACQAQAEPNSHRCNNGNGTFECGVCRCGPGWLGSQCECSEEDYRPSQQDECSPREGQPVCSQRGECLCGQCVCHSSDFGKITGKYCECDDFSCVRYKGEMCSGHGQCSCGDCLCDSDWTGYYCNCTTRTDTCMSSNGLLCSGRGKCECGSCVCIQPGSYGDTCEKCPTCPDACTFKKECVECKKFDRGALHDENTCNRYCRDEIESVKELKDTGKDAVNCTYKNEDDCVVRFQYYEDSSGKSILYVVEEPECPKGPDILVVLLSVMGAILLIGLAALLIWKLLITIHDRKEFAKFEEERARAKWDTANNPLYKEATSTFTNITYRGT
Integrin alpha-IIb/beta-3, sequence (P08514 32-887 limits assumed): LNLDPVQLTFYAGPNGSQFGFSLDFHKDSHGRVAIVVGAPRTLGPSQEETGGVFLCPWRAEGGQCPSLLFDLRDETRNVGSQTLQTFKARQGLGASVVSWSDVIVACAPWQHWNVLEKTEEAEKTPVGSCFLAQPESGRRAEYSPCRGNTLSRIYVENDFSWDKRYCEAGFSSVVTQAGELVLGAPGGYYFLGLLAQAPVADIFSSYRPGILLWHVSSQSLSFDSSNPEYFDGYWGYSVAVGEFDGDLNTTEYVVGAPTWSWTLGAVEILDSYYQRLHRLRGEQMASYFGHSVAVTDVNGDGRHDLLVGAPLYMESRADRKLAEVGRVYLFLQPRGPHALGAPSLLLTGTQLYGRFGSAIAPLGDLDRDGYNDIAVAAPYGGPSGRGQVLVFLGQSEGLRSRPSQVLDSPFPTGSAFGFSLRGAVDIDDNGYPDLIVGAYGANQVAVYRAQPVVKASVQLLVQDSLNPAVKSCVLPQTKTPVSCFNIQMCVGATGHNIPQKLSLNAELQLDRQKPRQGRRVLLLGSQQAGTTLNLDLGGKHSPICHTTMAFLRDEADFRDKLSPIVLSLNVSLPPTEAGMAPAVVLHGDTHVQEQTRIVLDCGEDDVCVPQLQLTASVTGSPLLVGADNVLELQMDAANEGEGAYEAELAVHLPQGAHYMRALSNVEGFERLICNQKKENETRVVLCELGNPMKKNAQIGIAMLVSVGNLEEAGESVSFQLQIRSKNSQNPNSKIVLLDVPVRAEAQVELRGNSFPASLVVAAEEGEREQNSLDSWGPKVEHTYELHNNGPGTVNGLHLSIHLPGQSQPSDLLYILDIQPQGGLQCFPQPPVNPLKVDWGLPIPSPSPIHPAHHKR
Integrin alpha-IIb/beta-3, sequence (P08514 891-1039 limits assumed): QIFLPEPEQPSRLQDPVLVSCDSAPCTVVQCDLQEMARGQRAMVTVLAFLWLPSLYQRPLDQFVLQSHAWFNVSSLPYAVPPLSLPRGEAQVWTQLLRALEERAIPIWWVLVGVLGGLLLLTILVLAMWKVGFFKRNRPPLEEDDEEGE

Integrin alpha-V/beta-3, sequence (P05106 27-788 limits assumed): as the sequence (P05106 27-788 limits assumed) above
Integrin alpha-V/beta-3, sequence (P06756 31-889 limits assumed): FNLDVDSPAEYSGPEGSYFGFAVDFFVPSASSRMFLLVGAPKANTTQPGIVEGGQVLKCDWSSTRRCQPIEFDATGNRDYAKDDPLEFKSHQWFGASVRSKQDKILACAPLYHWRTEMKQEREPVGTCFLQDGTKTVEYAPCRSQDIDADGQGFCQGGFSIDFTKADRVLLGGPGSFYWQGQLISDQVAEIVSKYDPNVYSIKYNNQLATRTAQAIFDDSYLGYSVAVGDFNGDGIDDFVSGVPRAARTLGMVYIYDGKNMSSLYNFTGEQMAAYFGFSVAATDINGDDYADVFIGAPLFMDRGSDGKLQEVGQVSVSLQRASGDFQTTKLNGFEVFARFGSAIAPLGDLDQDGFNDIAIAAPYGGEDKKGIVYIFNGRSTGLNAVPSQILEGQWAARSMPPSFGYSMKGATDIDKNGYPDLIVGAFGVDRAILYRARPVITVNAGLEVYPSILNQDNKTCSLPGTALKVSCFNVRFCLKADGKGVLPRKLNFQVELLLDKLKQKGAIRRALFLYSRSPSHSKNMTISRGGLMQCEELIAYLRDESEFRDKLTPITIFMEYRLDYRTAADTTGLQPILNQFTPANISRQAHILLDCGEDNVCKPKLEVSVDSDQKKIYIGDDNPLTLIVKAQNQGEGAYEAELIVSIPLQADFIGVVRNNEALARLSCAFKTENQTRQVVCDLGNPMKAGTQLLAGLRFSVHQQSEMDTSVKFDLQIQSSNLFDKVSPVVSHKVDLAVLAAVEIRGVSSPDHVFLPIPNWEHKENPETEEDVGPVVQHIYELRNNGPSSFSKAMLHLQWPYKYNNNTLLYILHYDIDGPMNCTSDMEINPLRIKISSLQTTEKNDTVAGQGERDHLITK
Integrin alpha-V/beta-3, sequence (P06756 891-1048 limits assumed): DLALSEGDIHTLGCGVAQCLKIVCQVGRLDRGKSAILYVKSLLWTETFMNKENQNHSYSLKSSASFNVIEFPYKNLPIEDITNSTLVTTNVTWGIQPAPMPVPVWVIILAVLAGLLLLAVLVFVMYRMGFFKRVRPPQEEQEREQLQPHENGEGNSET

| Ki (Integrin alpha-V/beta-3) | Ki [1] | Compound |
| --- | --- | --- |
| 56000 nM |  | N=C(N)c1ccc(NC(=O)c2ccc3c(c2)CN(CCc2ccccc2)C(=O)C(CC(=O)O)N3)cc1 (stereo not given) |
| 10 nM | 42000 nM | CC(=O)C[C@@H]1NC(=O)[C@@H](Cc2ccccc2)NC(=O)[C@H](C(C)C)NC(=O)[C@H](CCCN=C(N)N)NC(=O)CNC1=O |
| 510 nM | 4500 nM | N=C(N)c1cccc(NC(=O)c2ccc3c(c2)CN(CCc2ccccc2)C(=O)C(CC(=O)O)N3)c1 (stereo not given) |
| 50 nM |  | CN(C(=O)c1ccccc1)[C@@H](CCCNC(=N)N)C(=O)NCC1=CC(CC(=O)O)C(=O)N(c2ccccc2)CC1 (stereo not given in full) |
| 15 nM | 52000 nM | CN1Cc2cc(C(=O)NCc3nc4ccccc4[nH]3)ccc2N[C@@H](CC(=O)O)C1=O |
| 1100 nM | > 50000 nM | CN1Cc2cc(C(=O)NCCc3nc4ccccc4[nH]3)ccc2NC(CC(=O)O)C1=O (stereo not given) |
| 1150 nM | > 50000 nM | CN1Cc2cc(C(=O)Nc3nc4ccccc4[nH]3)ccc2NC(CC(=O)O)C1=O (stereo not given) |
| 1000 nM | 8 nM | CN1Cc2cc(C(=O)N3CCN(c4ccncc4)CC3)ccc2NC(CC(=O)O)C1=O (stereo not given) |
| 24 nM | 30000 nM | CN1Cc2cc(C(=O)NCc3nc4ccccc4[nH]3)ccc2NC(CC(=O)O)C1=O (stereo not given) |
| 10 nM | 75000 nM | N/C1=N/CCC[C@H](N)C(=O)NCC(=O)N[C@@H](CC(=O)O)C(=O)N[C@@H](CO)C(=O)N[C@@H](Cc2ccccc2)C(=O)NCC(=O)N1 (H-RGDSFG; lactam 1-C) |
| 3.5 nM |  | CN1C(=O)c2ccccc2SSc2ccccc2NC(=O)[C@H](CC(=O)O)NC(=O)CNC(=O)[C@@H]1CCCN=C(N)N [SKF-107260] |

| Compound | Ki (Integrin alpha-V/beta-3) | Ki [1] |
| --- | --- | --- |
| CN1Cc2cc(C(=O)N3CCN(c4ccccc4)CC3)ccc2NC(CC(=O)O)C1=O (stereo not given) |  | > 100000 nM |
